Compounds with a hit are over-represented: about 1.4% of the library has one in this group of screens.
A3G deaminase: inhibitors of human APOBEC3G DNA deaminase. Q9HC16. recombinant A3G, ssDNA deamination FAM/TAMRA fluorescence. inhibition, % at 20 µM. hit rate 0.28% among 330,000;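 active means inhibition of at least 40% at 20 µM, with no more than 30% in the related APOBEC3A deaminase screen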;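 further: plate controls were DMSO wells with A3G for no effect and wells lacking A3G enzyme for full effect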
Target sequence (Q9HC16 whole entry, looked up): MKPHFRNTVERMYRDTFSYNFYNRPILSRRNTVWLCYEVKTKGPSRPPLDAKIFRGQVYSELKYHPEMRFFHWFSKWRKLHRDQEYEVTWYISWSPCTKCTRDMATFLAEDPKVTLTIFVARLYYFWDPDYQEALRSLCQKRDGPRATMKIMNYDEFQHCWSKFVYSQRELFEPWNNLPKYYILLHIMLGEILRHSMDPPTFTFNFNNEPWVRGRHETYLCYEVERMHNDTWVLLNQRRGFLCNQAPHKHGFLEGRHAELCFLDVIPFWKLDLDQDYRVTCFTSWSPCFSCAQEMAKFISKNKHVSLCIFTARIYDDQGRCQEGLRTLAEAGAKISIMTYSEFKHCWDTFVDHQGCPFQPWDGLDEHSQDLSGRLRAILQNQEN
iPSC survival up: enhancers of human iPSC single-cell survival. hiPSC single-cell survival, ATPlite luminescence; 100% = ROCK inhibitor wells, 0% = DMSO. survival enhancement, % at 20 µM. hit rate 0.044% among 360,000. AID 602274; in the data active means survival enhancement above about 18%;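 further: cells exposed to compounds for 16 hours before the ATP read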
APOBEC3A inh: inhibitors of human APOBEC3A DNA deaminase | P31941 | recombinant A3A, FAM/TAMRA ssDNA deamination fluorescence | inhibition, % at 20 µM | hit rate 0.41% among 330,000 | AID 493011;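 active means at least 40% inhibition at 20 µM here, with at most 30% in a related deaminase screen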;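 further: plate controls were A3A with DMSO for no effect and wells lacking A3A enzyme for full effect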
Target sequence (P31941 whole entry, looked up): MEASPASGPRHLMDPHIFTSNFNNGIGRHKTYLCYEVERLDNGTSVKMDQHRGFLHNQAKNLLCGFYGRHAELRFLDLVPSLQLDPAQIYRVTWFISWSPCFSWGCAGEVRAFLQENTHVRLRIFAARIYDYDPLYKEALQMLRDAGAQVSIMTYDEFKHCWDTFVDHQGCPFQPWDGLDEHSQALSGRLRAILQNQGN
PfGluPho inh: PfG6PD (Plasmodium falciparum) enzyme inhibition; PfGluPho enzyme, NADPH resazurin-diaphorase fluorescence; inhibition, % at 20 µM; hit rate 0.78% among 350,000; AID 504690;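 active means inhibition reaching at least a set limit at 20 µM in the primary screen, cut at about 59% in these data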;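 further: 0% = DMSO wells with substrate and 100% = DMSO wells lacking glucose-6-phosphate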
HKDC1 inh: HKDC1 (human) hexokinase inhibition; Q2TB90; recombinant HKDC1, G6PDH/diaphorase resazurin coupled fluorescence; inhibition, % at 20 µM; hit rate 0.16% among 340,000; AID 493160;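 active means inhibition above about 35% when tested at 20 µM, limit read from the data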;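 further: plate controls were DMSO wells with enzyme for no effect and DMSO wells lacking enzyme for full effect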
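Test system: HK5 enzyme. Quantity: 5 µg/mL HK5 final. Reagent: glucose and ATP substrates. Schedule: 90 min reaction incubation at room temperature, dark. Technique: resazurin-to-resorufin fluorescence via G6PDH and diaphorase coupling, 525/613 nm. Control set: DMSO wells with and without enzyme mix.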
* hit, by the source's call; . = no result shown.

SMILES	A3G deaminase	iPSC survival up	APOBEC3A inh	PfGluPho inh	HKDC1 inh
COc1ccc(N(CC(=O)NCc2ccc(F)cc2)C(=O)c2snc(C(N)=O)c2N)cc1OC	-15	0	-3	-10	-7
CCn1c(SCC(=O)Nc2cc(C)on2)nc2c(c1=O)SC(C)C2 (stereo not drawn)	-4	1	-3	-20	-3
Cc1cc(NC(=O)Nc2cccc(Cl)c2)n(-c2ccccn2)n1	-6	0	-2	35	-5
Cc1ccc(C)c(S(=O)(=O)N2CCN(c3nc(-c4cccnc4)nc4ccccc34)CC2)c1	-7	0	-2	-4	4
O=C1/C(=C/c2ccncc2)CCC/C1=C\c1ccncc1	.	90*	.	14	21
C=C1C(=O)OC2C1CCC(C)=C1C(=O)C3OC3(C)C12 (stereo not drawn)	.	27*	.	15	11
NC(=S)N/N=C/c1c[nH]c2ccccc12	-17	-1	2	22	-1
CN(C)c1ccc(CC2C(=O)Nc3ccccc32)cc1 (stereo not drawn)	45*	0	-5	83*	5
Cc1ccc(-c2csc(NC(=O)c3ccc(-c4ccccc4)cc3)n2)o1	-8	-1	-4	60*	4
CC1(C)N([O-])c2cc([N+](=O)[O-])ccc2[N+]1=O	4	.	0	70*	20
O=C(NCc1ccco1)C1CC(=O)N(c2ccc(Cl)cc2)C1 (stereo not drawn)	-4	0	2	2	1
NC(=O)c1ccc(N=Cc2c(O)ccc3ccccc23)cc1	20	-1	-2	23	34
CCOC(=O)c1c(N2C(=O)C=CC2=O)sc(C)c1C	10	1	-2	67*	0
COc1ccc(OC)c(NC(=O)C(CC(C)C)NC(=O)C2CCCCC2)c1 (stereo not drawn)	0	24*	0	20	8
CCCCc1cc(=O)oc2cc(OCc3cc(OC)c(OC)c(OC)c3)c(Cl)cc12	9	23*	-5	-10	2
CN(C)c1ccc(N=Cc2ccco2)cc1	-3	-5	-4	60*	3
CN(C)c1ccc(C=Nc2ccccc2)cc1	2	-2	6	-19	-5
NNc1nc(C(F)(F)F)nc2ccccc12	-5	0	-1	-4	-9
N#C/C(C(N)=O)=c1/ccc2c(c1)N1C3=C(CCCC3)CC3CCCCC31N=2 (stereo not drawn)	-6	.	2	44	52*
CC1=C(C)/C(=N\OS(=O)(=O)c2ccccc2)C=CC1=O	-3	-4	-1	112*	19
COc1ccc(N(C)C(=O)c2sc(Cl)nc2C)cc1	-4	0	-4	-8	3
CC(=O)NCc1ccc(S(=O)(=O)N2CCN(S(=O)(=O)c3ccc4ccccc4c3)CC2)cc1	-7	2	-1	9	3
Cc1cc(C(=O)N2CCN(S(=O)(=O)c3ccccc3C#N)CC2)c(C)o1	-7	1	0	-5	-6
CC(=O)Nc1cncc(-c2cccc(C(=O)N(C)C)c2)n1	.	0	.	.	.
CCCOC(=O)Oc1ccc2c(=O)c(Oc3cc(C)cc(C)c3)coc2c1	-9	25*	-3	-15	9
SMILES	A3G deaminase	iPSC survival up	APOBEC3A inh	PfGluPho inh	HKDC1 inh
CCOC(=O)c1cc2c(OC)c(OC)ccc2c2[nH]cc(C#N)c(=O)c12	.	3	.	-9	.
CN1CCN(c2cc(N3CCN(C(=O)c4ccco4)CC3)c3c4c(onc24)-c2ccccc2C3=O)CC1	0	-1	9	74*	21
COc1ccc2[nH]c(=O)c(CNc3ccccc3OC)cc2c1	-7	0	0	69*	21
Cc1nc(-c2c(C(F)(F)F)noc2-c2ccc(O)cc2O)cs1	-7	3	0	1	-8
COc1ccc(NC2CCCN(C(=O)Cn3ccc(C)n3)C2)cc1OC (stereo not drawn)	-12	0	-5	31	10
Cn1cnc(Sc2ncnc3nc[nH]c23)c1[N+](=O)[O-]	-10	0	-3	61*	-8
CC(C)(C)N1C(=O)Cc2c1nc(N)c1c(N)nc(N3CCCCC3CO)c(C#N)c21 (stereo not drawn)	-9	-2	-4	89*	25
CCCCCCCCC(NC(=O)c1ccc(C#N)cc1)C(=O)NCCC (stereo not drawn)	-4	-1	-1	12	6
O=C1CN(S(=O)(=O)c2cc(Br)ccc2Br)CCN1	-1	0	0	-6	-4
O=c1oc2c(O)c(O)cc3c(=O)oc4c(O)c(O)cc1c4c23	.	1	.	30	54*
CC(=O)OCCNc1cc(Sc2nc3ccccc3[nH]2)c2nonc2c1[N+](=O)[O-]	.	0	.	65*	11
CNC(CC(=O)c1ccc([N+](=O)[O-])cc1)C(Cl)(Cl)Cl (stereo not drawn)	.	-2	.	70*	12
Nc1ccc(Br)c2cccnc12	-11	0	1	63*	30
N#CCC(=O)NNC(=S)NC(=O)C(c1ccccc1)c1ccccc1	-7	0	0	-21	-18
COc1ccc(Cl)cc1NC(=O)CN(C)C(=O)Cc1ccsc1	-9	0	22	25	-1
CCn1c(Cl)c(C=O)s/c1=N\S(=O)(=O)c1ccccc1	8	44*	-6	31	2
C/C=C/c1ccc(OCC(=O)Nc2cc(OC)c(OC)c(OC)c2)c(OC)c1	-1	-1	0	-11	5
C=CCn1c(SCC(=O)Nc2cc(C)on2)nnc1-c1ccncc1	.	0	.	6	.
COc1c(F)cccc1C1=CC(=O)C[C@H](c2ccc(F)cc2)C1	.	-3	.	7	.
CCCOC(=O)C1NC(=O)N2C(C(=O)OCCC)C(C)(C)S[C@H]12 (stereo partly drawn)	-5	23*	-3	-13	-3
O=C(O)c1ccccc1C(=O)NCC(O)COCC1CC=CCC1 (stereo not drawn)	-1	28*	6	2	-2
Cc1[nH]n(-c2ccccc2)c(=S)c1C=Nc1ccc([N+](=O)[O-])cc1	.	2	.	98*	-9
CN(CC(=O)Nc1ccccc1Cl)C(=O)c1cccc(-n2cccc2)c1	-2	0	2	12	-4
O=C(CSc1n[nH]c(-c2ccccc2)n1)Nc1ncc(Br)cc1Br	-4	3	-2	19	48*
CCc1nc2c(OCCC3CCCCC3)cccn2c1N(C=O)Cc1ccccc1	.	-2	.	.	.

Source: PubChem (Sanford-Burnham Center for Chemical Genomics)
